Assay results taken from article PMC5884014 (Neoplasia (New York, N.Y.), 2017).

Assays:
FHC = assay: Cytotoxicity assay; format: cell-based, human; settings: Homo sapiens, FHC, 72 h
HCT116 = assay: Cytotoxicity assay; format: cell-based, human; settings: Homo sapiens, HCT-116, 72 h
RKO = assay: Cytotoxicity assay; format: cell-based, human; settings: Homo sapiens, RKO, 72 h
LS174T = assay: Cytotoxicity assay; format: cell-based, human; settings: Homo sapiens, LS174T, 72 h
LoVo = assay: Cytotoxicity assay; format: cell-based, human; settings: Homo sapiens, LoVo, 72 h
Colo205 = assay: Cytotoxicity assay; format: cell-based, human; settings: Homo sapiens, COLO 205, 72 h
DLD-1 = assay: Cytotoxicity assay; format: cell-based, human; settings: Homo sapiens, DLD-1, 72 h
HT-29 = assay: Cytotoxicity assay; format: cell-based, human; settings: Homo sapiens, HT-29, 72 h
SW620 = assay: Cytotoxicity assay; format: cell-based, human; settings: Homo sapiens, SW-620, 72 h
Caco-2 = assay: Cytotoxicity assay; format: cell-based; settings: Homo sapiens, Caco-2, 72 h
H3347 = assay: Cytotoxicity assay; format: cell-based, human; settings: Homo sapiens, H3347, 72 h
CRC cell lines = assay: Cytotoxicity, panel of CRC cell lines; format: cell-based; settings: Homo sapiens, read-out: IC50 values in CRC cell lines
[1] = system: pGL4-WT and pGL4-MT luciferase reporters in RKO cells; assay: Luciferase reporter assay; format: cell-based, human; settings: SL-1 for 2 h
pEGFP-N1 plasmid DNA = assay: Alkaline agarose gel shift assay; format: biochemical; settings: 37°C, 2 h
RKO cells [2] = assay: Comet and modified comet assays; format: cell-based, human; settings: 24 h, SL-1 0.75 μM, 5-FU […], alone or combined
Summary of the method: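 RKO cells were exposed to the test compound and/or 5-FU for 24 h and then processed by comet assay. The read-out was tail moment, reported as means ± SD (n = 3) and compared by Student's t test. Synergy on tail moment was expressed as a combination index (CI).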

RKO cells [3] = assay: Annexin V staining assay; format: cell-based, human
RKO xenografts = assay: Anticancer activity in xenograft mouse model; format: in vivo, nude mice
[4] = Toxicology examination: complete blood counts; format: in vivo; settings: ICR mice, 5-FU 50 mg/kg i.p., SL-1 30, oxaliplatin 7.5, cisplatin 7.5 mg/kg i.v.
[5] = Toxicology examination: serum biochemistry; format: in vivo; settings: ICR mice, 5-FU 50 mg/kg i.p., SL-1 30, oxaliplatin 7.5, cisplatin 7.5 mg/kg i.v.
[6] = Toxicology examination: histopathology of kidney and liver; format: in vivo; settings: ICR mice
[7] = system: breast carcinoma MX-1 xenografts; settings: cited from earlier work

Cc1cc(NNC(=O)Nc2ccc(N(CCCl)CCCl)cc2)c2cc3c(cc2n1)OCO3 [SL-1, N-{4-[Bis(2-chloroethyl)amino]phenyl}-2-(6-methyl[1,3]-dioxolo[4,5-g]quinolin-8-yl)-hydrazinecarboxamide]
IC50 (FHC): 71500 ± 8360 nM
IC50 (HCT116): 340 ± 60 nM
IC50 (RKO): 200 ± 80 nM
IC50 (LS174T): 4550 ± 1010 nM
IC50 (LoVo): 610 ± 30 nM
IC50 (Colo205): 460 ± 100 nM
IC50 (DLD-1): 360 ± 70 nM
IC50 (HT-29): 530 ± 110 nM
IC50 (SW620): 140 ± 60 nM
IC50 (Caco-2): 5490 ± 3070 nM
IC50 (H3347): 230 ± 30 nM
IC50 (CRC cell lines): 140 to 5490 nM
inhibition of luciferase reporter activity, pGL4-WT vs pGL4-MT [1]: inhibited the reporter activity of pGL4-WT more effectively than that of pGL4-MT
concentration that induced moderate levels of ICLs (pEGFP-N1 plasmid DNA): 0.05 µM
tail moment (RKO cells [2]): 5.4 ± 0.8 μm
mode of cell death (RKO cells [3]): primarily triggered apoptosis
tumor suppression (RKO xenografts; RKO xenograft (Figure 6A), SL-1 30 mg/kg Q2D×7 i.v., oxaliplatin 7.5 mg/kg, 5-FU 50 mg/kg): 61.8%
tumor growth suppression (RKO xenografts; RKO xenograft, nude mice, day 29, SL-1 30 mg/kg i.v. every other day 7 times): approximately 65%
BASO ([4]; 2 days): 0.00 ± 0.00 10^9/l
EO ([4]; 2 days): 0.09 ± 0.03 10^9/l
HCT ([4]; 2 days): 38.32 ± 3.18%
HGB ([4]; 2 days): 12.34 ± 1.35 g/dL
LYMPH ([4]; 2 days): 3.55 ± 0.98 10^9/l
MCH ([4]; 2 days): 15.88 ± 0.48 pg
MCHC ([4]; 2 days): 25.86 ± 1.72 g/dL
MCV ([4]; 2 days): 58.18 ± 3.66 fL
MONO ([4]; 2 days): 0.05 ± 0.03 10^9/l
NEUT ([4]; 2 days): 0.54 ± 0.20 10^9/l
PLT ([4]; 2 days): 1742.40 ± 273.56 10^9/l
RBC ([4]; 2 days): 7.80 ± 1.03 10^12/l
WBC ([4]; 2 days): 4.81 ± 1.00 10^9/l
BASO ([4]; 14 days): 0.01 ± 0.01 10^9/l
EO ([4]; 14 days): 0.13 ± 0.05 10^9/l
HCT ([4]; 14 days): 46.28 ± 2.32%
HGB ([4]; 14 days): 13.36 ± 0.74 g/dL
LYMPH ([4]; 14 days): 4.17 ± 1.28 10^9/l
MCH ([4]; 14 days): 15.58 ± 0.47 pg
MCHC ([4]; 14 days): 28.84 ± 0.57 g/dL
MCV ([4]; 14 days): 53.96 ± 1.92 fL
MONO ([4]; 14 days): 0.12 ± 0.15 10^9/l
NEUT ([4]; 14 days): 1.08 ± 0.36 10^9/l
PLT ([4]; 14 days): 838.80 ± 57.98 10^9/l
RBC ([4]; 14 days): 8.60 ± 0.68 10^12/l
WBC ([4]; 14 days): 5.50 ± 1.64 10^9/l
ALP ([5]; 2 days): 331.75 ± 27.94 U/l
ALT ([5]; 2 days): 24.50 ± 2.17 U/l
AST ([5]; 2 days): 49.00 ± 3.24 U/l
BUN ([5]; 2 days): 23.05 ± 2.22 mg/dL
CRE ([5]; 2 days): 0.20 ± 0.00 mg/dL
GLU ([5]; 2 days): 466.50 ± 146.80 mg/dL
ALP ([5]; 14 days): 231.00 ± 85.33 U/l
BUN ([5]; 14 days): 20.05 ± 2.37 mg/dL
CRE ([5]; 14 days): 0.17 ± 0.06 mg/dL
GLU ([5]; 14 days): 219.75 ± 35.85 mg/dL
GOT/AST ([5]; 14 days): 47.50 ± 1.29 U/l
GPT/ALT ([5]; 14 days): 22.00 ± 8.04 U/l
liver histopathology ([6]; 2-day test): liver damage was insignificant
kidney histopathology ([6]; 2 days after single dose): insignificant morphological injury in the kidney
histopathological examination, overall ([6]; SL-1 30 mg/kg i.v.): no obvious nephrotoxicity or hepatotoxicity
growth of breast carcinoma MX-1 xenografts [7]: complete tumor remission
